Experimental data from different studies.
Compare with care: the assays were run in different laboratories.
Effect on: microbial growth

CC1=NN(CNc2ccc(C(=O)O)cc2)C(=O)C1=NNn1c(-c2ccccc2)nc2ccccc2c1=O
MIC (Micrococcus luteus; broth dilution; 24 h): 50.5 µM

O=C1NC(=S)S/C1=C\c1ccc(-c2ccc(N(c3ccccc3)c3ccccc3)cc2)c2ccccc12
MIC (Micrococcus luteus; broth dilution; ATCC10240): 250 µg/mL

CC1(C)S[C@@H]2[C@H](NC(=O)[C@H](N)c3ccccc3)C(=O)N2[C@H]1C(=O)O
MIC (Bifidobacterium longum; broth dilution; ATCCBAA999): 0.25 µg/mL

O=C(O)CN1C(=O)/C(=C/c2ccc(-c3ccc(N(c4ccccc4)c4ccccc4)cc3)c3ccccc23)NC1=S
MIC (Micrococcus luteus; broth dilution; ATCC10240): > 1000 µg/mL

CNC(=O)c1cc(Oc2ccc(NC(=O)Nc3c(C)cccc3Cl)cc2)ccn1
MIC (Staphylococcus aureus; NCTC8325): > 100 µM

O=C(O)c1cn(C2CC2)c2cc(N3CCNCC3)c(F)cc2c1=O
MIC (Micrococcus luteus; broth dilution; 24 h): 0.57 µM

COc1ccc(-c2cc3c(C)nc(N)nc3n([C@H]3CC[C@H](OCCO)CC3)c2=O)cn1
MIC (Staphylococcus aureus; NCTC8325): > 30 µM

CCc1cc(Nc2cc(=O)n(CCCCO)c(=O)[nH]2)ccc1C
MIC (Lactobacillus acidophilus; agar dilution; 48 h): 32 µg/mL

O=C1NC(=S)N/C1=C\c1ccc(-c2ccc(N(c3ccccc3)c3ccccc3)cc2)cc1
MIC (Micrococcus luteus; broth dilution; ATCC10240): 62.5 µg/mL

Cc1ncc([N+](=O)[O-])n1CCO
MIC (Lactobacillus acidophilus; agar dilution; 48 h): > 16 µg/mL

CC1=NN(CNc2ccc(Cl)cc2)C(=O)C1=NNn1c(-c2ccccc2)nc2ccccc2c1=O
MIC (Micrococcus luteus; broth dilution; 24 h): 103 µM

CO[C@H]1C[C@@H]2CC[C@@H](C)[C@@](O)(O2)C(=O)C(=O)N2CCCC[C@H]2C(=O)O[C@H]([C@H](C)C[C@@H]2CC[C@@H](OC(=O)C(C)(CO)CO)[C@H](OC)C2)CC(=O)[C@H](C)/C=C(\C)[C@@H](O)[C@@H](OC)C(=O)[C@H](C)C[C@H](C)/C=C/C=C/C=C/1C
MIC (Staphylococcus aureus; NCTC8325): > 30 µM

O=C(O)c1cn(C2CC2)c2cc(N3CCNCC3)c(F)cc2c1=O
MIC (Micrococcus luteus; broth dilution; ATCC10240): 0.98 µg/mL

CNC(=O)c1cc(Sc2ccc(NC(=O)Nc3ccc(Cl)c(C(F)(F)F)c3)cc2)ccn1
MIC (Staphylococcus aureus; NCTC8325; 24 h): 1 µM

O=C(O)CN1C(=O)/C(=C/c2ccc(-c3ccc(N(c4ccccc4)c4ccccc4)cc3)c3ccccc23)SC1=S
MIC (Micrococcus luteus; broth dilution; ATCC10240): 31.3 µg/mL

CC1=NN(CNc2ccc(O)cc2)C(=O)C1=NNn1c(-c2ccccc2)nc2ccccc2c1=O
MIC (Micrococcus luteus; broth dilution; 24 h): 53.5 µM

CC1COc2c(N3CCN(C)CC3)c(F)cc3c(=O)c(C(=O)O)cn1c23 (centres unmarked)
MIC (Staphylococcus aureus; NCTC8325): 0.5 to 2 µM
